14 molecules from ChEMBL document CHEMBL1147826, “Activity of B-nor analogues of neurosteroids on the GABA(A) receptor in primary neuronal cultures” (J Med Chem, 2006) can be followed below.

Calls of active or inactive are those of the source. The rule behind the calls is not given here.

For experiment [1], the target named is T1, GABA-A receptor; anion channel (Mus musculus) (UniProt Q8BHJ7+P26048+Q8QZW7+P50571+Q9R0Y8+P22723+A2AMW3+P62812+Q9JLF1+P26049+P22933+Q9D6F4+P63080+P27681+P16305). Put plainly: (§1) Increase in [3H]flunitrazepam binding to GABA-A receptor in mouse embryo cortical neurons. In kind it is protein-complex assay. Summed up: (§2)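 Intact mouse embryonic cortical neurons at 7-9 days in vitro, washed into HEPES buffer pH 7.3. Incubated 30 min at 25 °C with 1.3-2.0 nM [3H]flunitrazepam and steroid (1 nM-30 µM, DMSO <0.5% final). Nonspecific binding taken with 20 µM diazepam; 100 µM GABA as positive control. Data as % of control binding. EC50 from sigmoid fits of at least six concentrations in triplicate, 3-5 independent curves.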

In experiment [2] the target is T1, GABA-A receptor; anion channel (Mus musculus). Put plainly: Effect on GABA-A-induced 36chloride ion influx in mouse embryo cortical neurons at 10 uM relative to basal value. The format is functional. Summed up: (§3)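 Primary cortical neurons from 16-day mouse embryos, cultured 7-9 days with 5 µM fluorodeoxyuridine/20 µM uridine to block glia. 45 min preincubation in Earle's salt solution pH 7.4 at 36.8 °C, then 10 min at room temperature. 7 s uptake of 36Cl (0.2-0.7 µCi/mL) with or without 5 µM GABA plus steroid. Basal uptake measured without GABA or steroid. Lysate counted by scintillation.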

Experiment [3] concerns the target GABA-A receptor; anion channel. The description is as §1. In kind it is protein-complex assay. Summed up:
as §2

Experiment [4] addresses T1, GABA-A receptor; anion channel (Mus musculus). The experiment is described as follows: Effect on 36chloride ion influx in mouse embryo cortical neurons in absence of GABA-A at 10 uM relative to basal value. In kind it is functional. Summed up: as §3
The test system of experiment [5] is Cortical neurone. The experiment is described as follows: Loss of viability of cortical neuron at 100 uM after 24 hrs. The settings on record: Mus musculus. In kind it is functional, cell-based. Summed up: (§4)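 Mouse embryonic cortical neuron cultures exposed to steroid at 10 µM for 72 h, or 100 µM for 24 or 72 h. MTT (250 µg/mL in HEPES buffer) for 15 min at 37 °C, formazan dissolved in 5% SDS and read at 560 nm. Expressed as % of untreated controls. Two independent experiments in triplicate.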

Experiment [6] relates to Cortical neurone. The experiment is described as follows: Loss of viability of cortical neuron at 10 uM after 72 hrs. The format is functional, cell-based. The settings on record: Mus musculus. Summed up: as §4
Experiment [7] concerns the target GABA-A receptor; anion channel (Rattus norvegicus) (UniProt O09028+P15431+P18506+P18508+P19969+P20236+P23574+P23576+P28471+P28473+P30191+P62813+P63079+P63138+Q91ZM7+Q9ES14). The experiment is described as follows: Inhibition of [35S]TBPS binding to GABA-A receptor in Wistar rat brain membrane at 10 uM. In kind it is cell membranes. Summed up: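 Whole-brain membranes from adult male Wistar rats in 20 mM KH2PO4/200 mM KCl, pH 7.4. Incubated 60 min at 37 °C with 2 nM [35S]TBPS, 1 µM GABA and steroid. Nonspecific binding defined with 200 µM picrotoxinin. Results expressed as % of DMSO controls.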

Experiment [8] has as its system Cortical neurone. The experiment is described as follows: Loss of viability of cortical neuron at 100 uM after 72 hrs. In kind it is functional, cell-based. The settings on record: Mus musculus. Summed up: as §4

Consider `CC(=O)[C@H]1CC[C@H]2[C@H]3C(=C4CC[C@@H](O)C[C@@]4(C)[C@H]3O)CC[C@]12C`, for which the outcome in experiment [1] was inactive. The same molecule had an Activity in experiment [2] of 76%.

As to `CC(=O)[C@H]1CC[C@H]2[C@@H]3C(=O)C[C@H]4C[C@H](O)CC[C@]4(C)[C@H]3CC[C@]12C`, in experiment [1], the outcome was inactive. The Activity in experiment [2] was found to be 90%.

Take `CC(=O)[C@H]1CC[C@H]2[C@@H]3C(=O)[C@H]4C[C@H](O)CC[C@]4(C)[C@H]3CC[C@]12C`: the result in experiment [1] was inactive. This molecule gave an Activity in experiment [2] of 82%.

With `CC(=O)[C@H]1CC[C@H]2[C@@H]3[C@H]4O[C@]45C[C@@H](O)CC[C@]5(C)[C@H]3CC[C@]12C`, the result in experiment [1] was inactive. The molecule also had an Activity in experiment [2] of 99%.

For the molecule `CC(=O)[C@H]1CC[C@H]2[C@@H]3CC(=O)[C@H]4C[C@H](O)CC[C@]4(C)[C@H]3CC[C@]12C`, the result in experiment [1] was inactive. In addition, the Activity in experiment [2] was 100%.

In experiment [2], `CC(=O)[C@H]1CC[C@H]2[C@@H]3CC=C4C[C@H](O)CC[C@]4(C)[C@H]3CC[C@]12C` yielded an Activity of 131%.

With `CC(=O)[C@H]1CC[C@H]2[C@@H]3[C@H]4O[C@]45C[C@H](O)CC[C@]5(C)[C@H]3CC[C@]12C`, in experiment [1], the result was inactive. Further, the Activity in experiment [2] was found to be 104%.

`CC(=O)[C@H]1CC[C@H]2[C@@H]3C[C@@H]4C[C@H](O)CC[C@]4(C)[C@H]3CC[C@]12C`: the “Log EC50” value in experiment [3] is recorded as -6.03. For the same molecule, the figures for the Activity in experiment [2] and in experiment [4] were 172% and 1.7%, respectively. The result in the experiment on Cortical neurone [5] and with Cortical neurone [6] was inactive.

As to `CC(=O)[C@H]1CC[C@H]2[C@@H]3CN[C@H]4C[C@H](O)CC[C@]4(C)[C@H]3CC[C@]12C`, the outcome in experiment [1] was inactive. In experiment [2], this molecule displayed an Activity of 86%.

As usually defined, the inhibition is the change of the read-out against control, counted positive when it falls. In experiment [7], `CC(=O)[C@H]1CC[C@H]2[C@@H]3C[C@H]4C[C@H](O)CC[C@]4(C)[C@H]3CC[C@]12C` displayed an inhibition of 33%. Moreover, in experiment [3], the “Log EC50” value is recorded as -6.61. For the same molecule, the Activity in experiment [2] is 199%; in experiment [4], 1.7%. The result in the experiment with Cortical neurone [5] and in the experiment with Cortical neurone [6] was inactive.

As to `CC(=O)[C@H]1CC[C@H]2[C@@H]3CC[C@H]4C[C@H](O)CC[C@]4(C)[C@H]3CC[C@]12C` [BREXANOLONE], the outcome in the experiment with Cortical neurone [8] was Active. The “Log EC50” value in experiment [3] was -6.06. In addition, the Activity in experiment [2] came to 164%. Moreover, the outcome with Cortical neurone [5] and in the experiment on Cortical neurone [6] was inactive.

On to `CC(=O)[C@H]1CC[C@H]2[C@@H]3[C@@H]4O[C@@]45C[C@H](O)CC[C@]5(C)[C@H]3CC[C@]12C`, for which the outcome in experiment [1] was inactive. In experiment [2], the Activity came to 103%.

For `CC(=O)[C@H]1CC[C@H]2[C@@H]3C(=O)N[C@H]4C[C@H](O)CC[C@]4(C)[C@H]3CC[C@]12C`, the outcome in experiment [1] was inactive. Further, in experiment [2], the Activity is 81%.

In the case of `CC(=O)[C@H]1CC[C@H]2[C@@H]3CC[C@@H]4C[C@H](O)CC[C@]4(C)[C@H]3CC[C@]12C` [ELTANOLONE], the “Log EC50” value in experiment [3] is reported as -5.93. In experiment [2], this molecule gave an Activity of 162%.
